13 compounds from ChEMBL document CHEMBL1153849, “Synthesis and biological evaluation of benzenesulfonamide-substituted 4-(6-alkylpyridin-2-yl)-5-(quinoxalin-6-yl)imidazoles as transforming growth factor-beta type 1 receptor kinase inhibitors” (Eur J Med Chem, 2009) can be followed below.

The target in assay [1] is Mitogen-activated protein kinase 14 (Homo sapiens) (UniProt Q16539). As to the kind of experiment: Inhibition of p38alpha MAP kinase at 10 uM. Details: scale not given: the % may be the effect or the level left. An outline of the steps: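 Radiometric coupled assay. [γ-³²P]ATP and MAPKAP kinase-2 substrate then added, 10 min at 30 °C. Mixture spotted onto P81 phosphocellulose paper, washed with 0.75% phosphoric acid, bound radioactivity counted by liquid scintillation.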

The target in assay [2] is T1, TGF-beta receptor type-1 (Homo sapiens) (UniProt P36897).
T1 sequence (whole entry): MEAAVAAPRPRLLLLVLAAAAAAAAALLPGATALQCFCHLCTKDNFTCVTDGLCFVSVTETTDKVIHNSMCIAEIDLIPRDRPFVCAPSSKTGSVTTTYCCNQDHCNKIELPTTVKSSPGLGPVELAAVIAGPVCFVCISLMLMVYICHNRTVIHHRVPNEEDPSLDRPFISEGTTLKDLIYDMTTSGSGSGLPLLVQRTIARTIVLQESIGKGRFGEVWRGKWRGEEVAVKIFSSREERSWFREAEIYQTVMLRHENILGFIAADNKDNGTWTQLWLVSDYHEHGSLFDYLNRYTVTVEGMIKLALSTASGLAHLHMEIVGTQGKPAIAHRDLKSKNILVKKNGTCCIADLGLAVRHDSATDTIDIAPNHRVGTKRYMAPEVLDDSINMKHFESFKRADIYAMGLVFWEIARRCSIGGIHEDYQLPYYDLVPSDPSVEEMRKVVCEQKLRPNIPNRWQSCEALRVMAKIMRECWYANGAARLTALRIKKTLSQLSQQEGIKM
Briefly: Inhibition of human ALK5 activity in human HaCaT cells assessed as ARE-luciferase reporter activity. It counts as cell-based. The settings on record: in the assay text read “p3TP-luciferase” for “ARE-luciferase”. The method in brief:
(§1)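 HaCaT cells seeded at 5 × 10⁴ per well; next day (about 90% confluent) transiently co-transfected with p3TP-Luc or ARE-Luc reporter plus β-galactosidase by lipofection. Inhibitors added 24 h post-transfection, 2 h before stimulation with 5 ng/mL TGF-β for 18–24 h. Luminescence of lysates read. Mean ± SD of three independent experiments run in triplicate, relative to DMSO vehicle control.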

Assay [3] deals with T1, TGF-beta receptor type-1 (Homo sapiens). As to the kind of experiment: Inhibition of human ALK5 activity in human HaCaT cells assessed as p3TP-luciferase reporter activity. The assay is classed as cell-based. An outline of the steps: as §1
(Reporter assays use an easily measured gene product as a stand-in for the process of interest.)

Chain of Mitogen-activated protein kinase 14 (Homo sapiens) (Q16539 whole entry): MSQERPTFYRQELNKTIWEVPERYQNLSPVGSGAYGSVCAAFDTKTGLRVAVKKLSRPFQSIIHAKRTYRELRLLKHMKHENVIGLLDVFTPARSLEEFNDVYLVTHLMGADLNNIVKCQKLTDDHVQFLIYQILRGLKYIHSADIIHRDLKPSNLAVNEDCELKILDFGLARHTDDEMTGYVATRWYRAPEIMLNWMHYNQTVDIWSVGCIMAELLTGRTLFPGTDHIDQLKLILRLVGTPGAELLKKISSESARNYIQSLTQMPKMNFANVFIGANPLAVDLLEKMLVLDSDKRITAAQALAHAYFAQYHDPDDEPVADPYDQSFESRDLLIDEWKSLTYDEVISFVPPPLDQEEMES

Turning to `NC(=O)c1ccc(-c2nc(-c3ccccn3)c(-c3ccc4c(c3)OCO4)[nH]2)cc1`, the Activity in assay [1] turned out to be 49%.
`CCCCc1cccc(-c2[nH]c(Cc3ccc(S(N)(=O)=O)cc3)nc2-c2ccc3nccnc3c2)n1` yielded an Activity in assay [1] of 104%.
On the same count and under the same terms, next, `CC(C)c1cccc(-c2[nH]c(CCc3ccc(S(N)(=O)=O)cc3)nc2-c2ccc3nccnc3c2)n1`: 105%; `NS(=O)(=O)c1ccc(Cc2nc(-c3ccc4nccnc4c3)c(-c3ccccn3)[nH]2)cc1`: 95%; `Cc1cccc(-c2[nH]c(CCc3ccc(S(N)(=O)=O)cc3)nc2-c2ccc3nccnc3c2)n1`: 91%.
In assay [1], `NS(=O)(=O)c1ccc(CCc2nc(-c3ccc4nccnc4c3)c(-c3ccccn3)[nH]2)cc1` gave an Activity of 97%.
Regarding `CCc1cccc(-c2[nH]c(Cc3ccc(S(N)(=O)=O)cc3)nc2-c2ccc3nccnc3c2)n1`, the Activity is 92% in assay [1], “Dose-dependent effect” in assay [2] and “Dose-dependent effect” in assay [3].
In turn, `CC(C)c1cccc(-c2[nH]c(Cc3ccc(S(N)(=O)=O)cc3)nc2-c2ccc3nccnc3c2)n1` gave an Activity in assay [1] of 98%.
As for `Cc1cccc(-c2[nH]c(Cc3ccc(S(N)(=O)=O)cc3)nc2-c2ccc3nccnc3c2)n1`, the Activity in assay [1] was 89%; in assay [2], “Dose-dependent effect”; in assay [3], “Dose-dependent effect”.
Regarding `CCCc1cccc(-c2[nH]c(CCc3ccc(S(N)(=O)=O)cc3)nc2-c2ccc3nccnc3c2)n1`, the Activity in assay [1] amounted to 103%.
On the same count and under the same terms, as for `CCc1cccc(-c2[nH]c(CCc3ccc(S(N)(=O)=O)cc3)nc2-c2ccc3nccnc3c2)n1`, the figure is 96%; as for `CCCCc1cccc(-c2[nH]c(CCc3ccc(S(N)(=O)=O)cc3)nc2-c2ccc3nccnc3c2)n1`, 97%; as for `CCCc1cccc(-c2[nH]c(Cc3ccc(S(N)(=O)=O)cc3)nc2-c2ccc3nccnc3c2)n1`, 105%.
